# Measurements taken from ChEMBL document CHEMBL2390833, “Elucidation of the pharmacophore of echinocystic acid, a new lead for blocking HCV entry” (Eur J Med Chem, 2013).
# Legend:
# [1] = test system: Vesicular stomatitis virus; experiment: Antiviral activity against Vesicular stomatitis virus assessed as blockage of VSV pseudo paricle entry to human Hep3B cells at 5 uM after 72 hrs; assay type: functional, Hep 3B2
# [2] = test system: Vesicular stomatitis virus; experiment: Antiviral activity against Vesicular stomatitis virus assessed as blockage of VSV pseudo paricle entry to human Hep3B cells at 1 uM after 72 hrs; assay type: functional, Hep 3B2
# [3] = test system: Hepatitis C virus; experiment: Antiviral activity against Hepatitis C virus assessed as blockage of HCV pseudo paricle entry to human Hep3B cells at 5 uM after 72 hrs; assay type: functional, Hepacivirus hominis, Hep 3B2
# [4] = test system: Hepatitis C virus; experiment: Antiviral activity against Hepatitis C virus assessed as blockage of HCV pseudo paricle entry to human Hep3B cells at 1 uM after 72 hrs; assay type: functional, Hepacivirus hominis, Hep 3B2
# [5] = Hemolytic activity in rabbit RBC assessed as hemolysis after 60 mins by microtitre plate reader analysis; assay type: ADME, cell-based, Oryctolagus cuniculus; settings: erythrocyte, 1 h
# Procedure, shortened: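 Rabbit erythrocytes at 2% (5 × 10⁸ RBC/mL) in PBS, pH 7.4, exposed to serially diluted compounds for 60 min at 37 °C. Hemolysis was read as absorbance at 541 nm, and percentage hemolysis was calculated by the routine method.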
Structure (SMILES),Activity [1],Activity [2],Activity [3],Activity [4],Activity [5]
CC1(C)C[C@H]2C3=CC[C@@H]4[C@@]5(C)CC[C@H](O)C(C)(C)[C@@H]5CC[C@@]4(C)[C@]3(C)C[C@@H](O)[C@@]2(C(=O)O)C[C@@H]1O,33.2%,20.7%,18.4%,-5.7%,–
CC1(C)[C@@H](O)CC[C@]2(C)[C@H]3CC=C4[C@@H]5C[C@](C)(CO)CC[C@]5(C(=O)O)[C@H](O)C[C@@]4(C)[C@]3(C)CC[C@@H]12,3.6%,-2.5%,36.5%,16.5%,Non-toxic
CC1(C)CC[C@]2(C(=O)O)[C@H](O)C[C@]3(C)C(=CC[C@@H]4[C@@]5(C)CC[C@H](O)C(C)(C)[C@@H]5C[C@H](O)[C@]43C)[C@@H]2C1,5.6%,1.6%,53.5%,30.4%,Non-toxic
CC1(C)CC[C@]2(C(=O)O)[C@H](O)C[C@]3(C)C(=CC[C@@H]4[C@@]5(C)[C@H](O)C[C@H](O)C(C)(C)[C@@H]5CC[C@]43C)[C@@H]2C1,11.8%,7.9%,35.2%,14.3%,Non-toxic
CC1(C)CC2=C3C=C[C@@H]4[C@@]5(C)CC[C@H](O)C(C)(C)[C@@H]5CC[C@@]4(C)[C@]3(C)C[C@@H](O)[C@@]23C[C@@H]1OC3=O,-10.3%,-16.2%,31.7%,11.6%,Non-toxic
CC1(C)C[C@H]2C3=CC[C@@H]4[C@@]5(C)CC[C@H](O)C(C)(C)[C@@H]5[C@H](O)C[C@@]4(C)[C@]3(C)C[C@@H](O)[C@@]23C[C@@H]1OC3=O,-24%,-8.3%,4.7%,-1%,Non-toxic
CC1(C)C[C@H]2C3=CC[C@@H]4[C@@]5(C)[C@H](O)C[C@H](O)C(C)(C)[C@@H]5CC[C@@]4(C)[C@]3(C)C[C@@H](O)[C@@]23C[C@@H]1OC3=O,19.2%,1.8%,72.6%,28.9%,Non-toxic
CC1(C)CC[C@@]2(C(=O)O)C(=C3C=C[C@@H]4[C@@]5(C)CC[C@H](O)C(C)(C)[C@@H]5C[C@H](O)[C@@]4(C)[C@]3(C)C[C@H]2O)C1,-4.4%,-13.7%,31.9%,22.2%,–
CC1(C)CC[C@]2(C(=O)O)[C@H](O)C[C@]3(C)C(=CC[C@@H]4[C@@]5(C)CCC(=O)C(C)(C)[C@@H]5CC[C@]43C)[C@@H]2C1,13.6%,-2.5%,41.6%,7.5%,Non-toxic
CC1(C)CC[C@@]2(C(=O)O)C(=C3C=C[C@@H]4[C@@]5(C)[C@H](O)C[C@H](O)C(C)(C)[C@@H]5CC[C@@]4(C)[C@]3(C)C[C@H]2O)C1,5.9%,-15.8%,26.3%,2.3%,–
CC1(C)C(=O)CC[C@]2(C)[C@H]3CC=C4[C@@H]5C[C@](C)(CO)CC[C@]5(C(=O)O)[C@H](O)C[C@@]4(C)[C@]3(C)CC[C@@H]12,10.7%,-20%,-3.3%,3.1%,–
CC1(C)C[C@H]2C3=CC[C@@H]4[C@@]5(C)CC[C@H](O)C(C)(C)[C@@H]5CC[C@@]4(C)[C@]3(C)C[C@@H](O)[C@@]23C[C@@H]1OC3=O,-12.1%,-17.3%,31.9%,13.9%,Non-toxic
CC1(C)CC[C@]2(C(=O)O)[C@H](O)C[C@]3(C)C(=CC[C@@H]4[C@@]5(C)CC[C@H](O)C(C)(C)[C@@H]5CC[C@]43C)[C@H]2C1 [ECHINOCYSTIC ACID],-0.1%,-0.1%,75.5%,21.3%,–
